Screening data from PubChem.
OX1R antag-1: OX1R (human) antagonism. OX1R-expressing cells, FRET antagonist read-out. inhibition, % at 6.6 µM. 1.8% of 330,000 active. AID 485270; in the data active means inhibition mostly above about 38%, no sharp cut-off; inactive means mostly below about 40%;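 further: 0% = agonist challenge alone and 100% = reference antagonist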
NTR1 ag: activates human neurotensin receptor 1. NTR1-U2OS beta-arrestin-GFP spot imaging, agonist mode. activation, % at 20 µM. 0.17% of 330,000 active. AID 493036;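 active means activation at or above 40% of the spot to cytoplasm intensity ratio, with at least 20 cells analyzed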;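 further: 0% = DMSO without peptide and 100% = 100 nM NTR1 peptide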
CHO parental Ca: counter-screen: ATP calcium response change in parental CHO cells; parental CHO-K1, ATP-induced calcium, Fluo-8 fluorescence; inhibition, % at 5.6 µM; 0.63% of 330,000 active; AID 463079;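 active means inhibition above that plate's mean sample inhibition plus 3 SD, cut at about 26% in these data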;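 further: 0% = ATP-challenged DMSO wells and 100% = DMSO wells without ATP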
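Assay system – parental CHO cells · Reagent – ATP stimulus · Detection – intracellular calcium via Fluo-8 no-wash fluorescent dye · Evaluation – percent inhibition of ATP-evoked calcium rise, normalized to controls · Controls – ATP wells versus no-ATP DMSO wells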
TAAR1 ag: human TAAR1 agonism | Q96RJ0 | CHO RD-HGA16 TAAR1, Fluo-8 calcium fluorescence; vehicle wells 0%, saturating PEA agonist 100% | activation, % at 3 µM | 0.99% of 360,000 active | AID 624467;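 active means activation above the mean activation of all test compounds in the run plus 3 SD, cut at about 38% in these data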
Target sequence (Q96RJ0 whole entry, looked up): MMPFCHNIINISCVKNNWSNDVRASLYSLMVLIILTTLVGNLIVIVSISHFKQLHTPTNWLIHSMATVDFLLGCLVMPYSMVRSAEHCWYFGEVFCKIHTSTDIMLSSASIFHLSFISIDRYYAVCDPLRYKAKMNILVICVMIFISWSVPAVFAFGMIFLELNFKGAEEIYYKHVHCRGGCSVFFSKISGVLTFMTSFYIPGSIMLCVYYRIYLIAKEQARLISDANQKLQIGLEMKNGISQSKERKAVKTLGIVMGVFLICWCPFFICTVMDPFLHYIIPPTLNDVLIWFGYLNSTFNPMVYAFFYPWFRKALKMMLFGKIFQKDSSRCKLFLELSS
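Assay system – CHO-derived RD-HGA16 cells with stable Gα16 and human TAAR1 · Compound dosing – one-point dosing at 3 µM (nominal) · Incubation – 17-24 h seeding, 75 min 37 °C dye, 30 min RT · Measured by – kinetic Fluo-8 calcium fluorescence · Control set – DMSO vehicle as 0%, PEA at EC100 as 100% · Repeats – single well for each compound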
TAAR1 antagonist: antagonists of human TAAR1. AID 624466. 1.5% of 360,000 active. inhibition, % at 3 µM. CHO RD-HGA16 TAAR1, Fluo-8 calcium fluorescence, antagonist;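 active means inhibition above a per-plate cutoff, the mean inhibition of test compounds on that plate plus 3 SD, cut at about 49% in these data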;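 further: 0% = DMSO plus EC80 beta-PEA response and 100% = DMSO alone without agonist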
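Assay system: RD-HGA16 CHO cells with stable hTAAR1 and Gα16 / Reagent: EC80 β-phenethylamine stimulus / Doses: 3 µM, single point / Timing: dye loading 75 min at 37 °C, then 30 min room temperature / Measured by: Fluo-8 intracellular calcium dye fluorescence, real-time kinetic reads / Controls: vehicle wells and EC80 agonist wells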
OX1R antag-2: human HCRTR1 antagonism | CHO/OX1R cells, Fluo-8 calcium fluorescence, orexin A | 0.43% of 330,000 active | inhibition, % at 5 µM | O43613;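 active means inhibition above its plate's threshold, mean inhibition of all tested compounds on the plate plus 3 SD, cut at about 37% in these data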;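 further: 0% = orexin A challenge wells and 100% = SB-334867-A antagonist wells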
* marks the source's active call; other numbers are inactive results; . = no result shown. Rows were chosen to be rich in hits. Some 4% of all compounds tested hit in one or more screens of this group.

SMILES	OX1R antag-1	NTR1 ag	CHO parental Ca	TAAR1 ag	TAAR1 antagonist	OX1R antag-2
COC(=O)c1ccc(C2N=C(c3cccs3)CC(c3ccccc3O)N2)cc1 (stereo not drawn)	72*	8	42*	9	-13	4
Cc1ccc(C2=C(O)c3ccccc3C(=O)C2=O)cc1	41*	1	-6	0	5	-12
CCNC(=O)N1CCN(c2ccc(N3CCN(Cc4ccccc4)[C@H](C)C3)c(C)c2)[C@H](C)C1	.	.	.	3	-20	.
O=C(Nc1cc(Cl)cc(Cl)c1)N[C@@H]1CC[C@@H](CCNS(=O)(=O)c2cccc(F)c2)O[C@@H]1CO	.	.	.	6	-11	.
COc1ccc(CNC(=O)C(C)N2C(=O)NC(c3ccccc3)(c3ccccc3)C2=O)cc1 (stereo not drawn)	35*	1	-33	19	-1	16
CCc1nc2ccc(C(=O)NCC3CCCCC3)cn2c1N(CCC(C)C)CCN(C)C	.	.	.	5	-14	.
Cc1ccccc1C(=O)Nc1ccnn1C1CCN(C(=O)C2CCOC2)CC1 (stereo not drawn)	27	0	0	2	-19	0
O=C(NC1CCCC1)c1ccc2nc(-c3ccco3)c(-c3ccco3)nc2c1	63*	3	-7	.	.	-12
COc1ccc(-c2cc(C(=O)NC3=NCCS3)c3ccccc3n2)cc1OC	15	1	-13	19	49	-39
Cc1cc(Cl)ccc1OCC(=O)Nc1ccncc1	16	0	49*	10	5	8
O=C(Nc1ccc2ccccc2c1)c1ccc2[nH]c(=O)c(=O)[nH]c2c1	-5	1	-13	3	8	-15
COc1ccc(NC(=O)Cn2nnc(-c3ccccc3NS(=O)(=O)c3ccccc3)n2)cc1	26	5	43*	.	.	23
O=C(Nc1cccc(C(=O)O)c1)/C(=C/c1cccc([N+](=O)[O-])c1)NC(=O)c1cccc(Br)c1	51	-1	-3	0	-17	-1
COc1cc(NC(=O)c2cccc3c2C(=O)N(C2CCCCC2)C3)cc(OC)c1OC	20	7	-29	2	53*	-10
COc1ccc(CN(C)C(=O)c2ccccc2OCc2c(C)noc2C)c(OC)c1	16	1	-18	1	-4	-12
Clc1ccc(CN2CCN(c3ncc(Cc4ccccc4)cn3)CC2)c(Cl)c1	.	.	.	2	-39	.
COC(=O)C(Cc1ccc(OC(=O)c2ccccc2Cl)cc1)N1Cc2ccccc2C1=O (stereo not drawn)	32	2	17	9	59*	-9
CCCCCn1c(C)c(CC(=O)Nc2ccc(Oc3cccnc3)c(C)c2)c2ccccc21	.	.	.	-2	9	.
COc1cc(C(=O)NC(=S)N(C)Cc2ccccc2)cc(OC)c1OC	-1	0	-4	1	6	-26
COc1cccc(CC(=O)OCC(=O)NNC(=O)c2ccc([N+](=O)[O-])cc2)c1	60*	1	-9	-1	-33	-11
COc1ccc(Cl)cc1C(=O)NNC(=S)NC(=O)c1cc(-c2ccc(Cl)cc2)nc2ccccc12	18	5	-2	37*	16	-5
CCOc1ccccc1NC(=O)CN(c1ccc(C)cc1)S(=O)(=O)c1c(C)n[nH]c1C	16	6	-22	10	15	-26
c1ccc2c(c1)ncn2-c1cncnc1	.	.	.	1	-13	.
Cc1ccc(N(CC(=O)NCc2ccc3c(c2)OCO3)S(=O)(=O)c2c(C)noc2C)cc1	60*	-2	-20	-1	-26	-8
Cc1onc(-c2c(F)cccc2Cl)c1C(=O)OCC(=O)Nc1cccc(S(=O)(=O)N(C)C)c1	.	.	.	9	18	.
COc1ccc2sc(-c3ccc(N(C)C)cc3)c(C#CCCO)c2c1	51*	31	-11	-1	12	34
CCOC(=O)c1cc(C)sc1NC(=O)CN1CCN(C(=O)c2ccco2)CC1	7	3	87*	42*	35	53*
